Screens as filed in PubChem BioAssay.
This is a sample that favours compounds with a hit; in the whole collection about 2.3% have one here.
TRPC4 potent – TRPC4 (mouse) allosteric potentiation; Q9QUQ5; HEK293 TRPC4beta/mu-opioid, DAMGO EC20, Fluo-4 Ca2+ flux; stronger effect = higher value; B-score at 10 µM; 310,000 compounds, 0.42% hits; AID 2227;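 active = B-score of calcium response area above 5 SD of library B-scores, with initial fluorescence ratio within 5 SD of library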;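 also: B-score of integrated fluorescence ratio over time as area under calcium response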
TRPC4 act – opens the mouse TRPC4 cation channel. Q9QUQ5. HEK293 TRPC4beta/mu-opioid, Fluo4 calcium fluorescence; stronger effect = higher value. B-score at 10 µM. 310,000 compounds, 0.49% hits;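 active = B-score above 5 SD of library B-scores, and initial fluorescence ratio not above library mean plus 5 SD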;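 also: positive B-score marks a calcium rise read as TRPC4 activation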
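Assay system: HEK293 stable line with TRPC4beta plus mu-opioid receptor; schedule: 45 min room-temperature Fluo4 loading, 110 s read; technique: kinetic Fluo4 calcium fluorescence; evaluation: integrated baseline-normalised fluorescence ratio, converted to per-well B score; controls: buffer (low) and maximal DAMGO (high)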
TRPC4 block – blocks the mouse TRPC4 cation channel; Q9QUQ5; 300,000 compounds, 0.39% hits; HEK293 TRPC4beta/mu-opioid, DAMGO-evoked Fluo4 calcium flux; stronger effect = lower value; B-score at 10 µM;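 active = B-score over 3 SD under the library average, no early fluorescence shift, positive overall ratio signal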
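Assay system: HEK293 cells with stable TRPC4beta plus mu-opioid receptor expression. Dosing: single dose. Measured by: Fluo4 Ca2+ flux fluorescence. Also added: DAMGO in two steps, submaximal then maximal. Read-out: B score from integrated Fluo4 fluorescence ratio.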
TRPC6 activator – activators of mouse TRPC6 channel. 310,000 compounds, 0.13% hits. HEK293-TRPC6 membrane potential dye fluorescence; stronger effect = higher value. B-score at 10 µM;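 active = B-score of the integrated fluorescence ratio above library mean plus 3 SD, and starting fluorescence ratio within library mean plus 5 SD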;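 also: higher score means more depolarization so channel activation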
Target sequence (Q61143 whole entry, looked up): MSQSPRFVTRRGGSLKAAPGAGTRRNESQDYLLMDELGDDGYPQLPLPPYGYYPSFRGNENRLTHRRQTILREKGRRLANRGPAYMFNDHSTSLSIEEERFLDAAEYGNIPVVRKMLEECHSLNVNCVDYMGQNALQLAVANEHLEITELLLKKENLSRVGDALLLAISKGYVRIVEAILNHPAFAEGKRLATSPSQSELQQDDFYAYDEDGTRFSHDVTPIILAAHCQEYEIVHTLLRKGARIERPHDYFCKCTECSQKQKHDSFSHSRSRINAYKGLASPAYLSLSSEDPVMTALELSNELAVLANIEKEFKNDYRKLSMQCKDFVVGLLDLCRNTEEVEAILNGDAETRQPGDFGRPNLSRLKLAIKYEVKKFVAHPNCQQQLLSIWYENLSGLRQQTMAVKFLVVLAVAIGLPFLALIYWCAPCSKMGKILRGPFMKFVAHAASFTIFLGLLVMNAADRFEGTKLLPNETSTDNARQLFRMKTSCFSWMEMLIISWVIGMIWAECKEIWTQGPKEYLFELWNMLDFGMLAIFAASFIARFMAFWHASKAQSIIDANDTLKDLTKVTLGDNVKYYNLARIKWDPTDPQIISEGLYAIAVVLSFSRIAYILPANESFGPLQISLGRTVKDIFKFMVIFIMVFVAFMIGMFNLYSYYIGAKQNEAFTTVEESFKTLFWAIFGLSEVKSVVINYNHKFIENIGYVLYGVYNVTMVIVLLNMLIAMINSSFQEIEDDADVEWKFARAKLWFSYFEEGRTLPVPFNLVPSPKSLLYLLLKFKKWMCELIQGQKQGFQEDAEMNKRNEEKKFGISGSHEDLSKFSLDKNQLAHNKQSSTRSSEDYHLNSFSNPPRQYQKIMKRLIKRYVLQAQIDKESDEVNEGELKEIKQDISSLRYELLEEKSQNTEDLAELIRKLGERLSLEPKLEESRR
TRPC6 inh – mouse TRPC6 channel inhibition. Q61143. HEK293-TRPC6, membrane potential dye, ACh-evoked depolarization; stronger effect = lower value. B-score at 10 µM. 310,000 compounds, 1.1% hits. AID 2553;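 active = B-score under library mean minus 3 SD, initial fluorescence not abnormally high, positive integrated signal ratio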;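 also: B-score derived from integrated fluorescence ratio over the kinetic read; more negative B-score means stronger inhibition of depolarization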
TRPC4 sel inh 2 – second selectivity test of TRPC6 inhibitors: effect on mouse TRPC4 | inhibition, % at 10 µM | HEK293 TRPC4/MOR, membrane potential dye fluorescence; channel activated by saturating DAMGO dose | 920 compounds, 42% hits | shares compounds with TRPC6 inh;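 active = compounds whose fluorescence signal differed from control wells by over 3 SD, either direction, in both duplicate plates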
TRPC4 spec – mouse TRPC4 off-target activity of TRPC6 inhibitors; shares compounds with TRPC6 inh; HEK293 TRPC4/mu-opioid, membrane potential fluorescence; activity change, negative = inhibition, % at 10 µM; 920 compounds, 61% hits; AID 2777;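 active = rise or fall in signal beyond 3 SD of buffer-only wells in both replicate plates, either sign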;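 also: integrated kinetic ratio of fluorescence range over baseline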
HEK293 MPD ctr 2-1 – parental HEK293 nonspecific activity of TRPC6 inhibitors, second screen. AID 2779. parental HEK293 membrane potential dye fluorescence; maximal acetylcholine challenge after compound addition. shares compounds with TRPC6 inh. signal change vs control, % at 10 µM. 920 compounds, 31% hits;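 active = membrane potential signal moving either way by over 3 SD of the maximum-effect control, in both duplicate plates, meaning non-specific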
HEK293 MPD ctr-1 – checks TRPC6 inhibitor effects in parental HEK293 cells; shares compounds with TRPC6 inh; parental HEK293 membrane potential dye fluorescence; membrane potential signal change, % at 10 µM; 920 compounds, 60% hits;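 active = membrane potential signal shifting up or down by more than 3 SD of buffer-only wells, on both duplicate plates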
HEK293 MPD ctr-2 – counter-screen for TRPC6 modulators: effect in parental HEK293 cells. membrane potential signal change, % at 10 µM. shares compounds with TRPC6 inh. membrane potential dye fluorescence. 2,400 compounds, 51% hits;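 active = membrane potential signal moves up or down beyond 5 SD from buffer-only wells, on both duplicate plates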
HEK293 MPD ctr 2-2 – second check of TRPC6 modulator effects in parental HEK293 cells; shares compounds with TRPC6 inh; membrane potential dye fluorescence; after compound, maximal acetylcholine stimulation; inhibition, % at 10 µM; 2,400 compounds, 14% hits; AID 488926;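 active = membrane potential signal drops by more than 5 SD from the mean control signal, in both duplicate plates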;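 also: plate controls were acetylcholine ECmax control wells for no effect and buffer only wells for full effect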
TRPC4/MOR mod – mouse TRPC4 off-target activity of TRPC6 modulators | shares compounds with TRPC6 inh | HEK293 TRPC4/mu-opioid, membrane potential fluorescence | percent change from control (negative = decrease, positive = increase), % at 10 µM | 2,400 compounds, 69% hits;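 active = membrane potential signal moved up or down beyond 5 SD of buffer control wells, in both duplicate plates, actives on both sides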;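 also: plate controls were assay buffer wells for no effect and DAMGO maximal-effect wells for full effect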
TRPC4/MOR inh 2 – second selectivity test of TRPC6 modulators against mouse TRPC4 | shares compounds with TRPC6 inh | HEK293 TRPC4/mu-opioid, membrane potential dye fluorescence; stimulated with maximal-effect DAMGO | inhibition, % at 10 µM | 2,400 compounds, 55% hits;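 active = drop in membrane potential signal beyond 5 SD of the control wells in both duplicate plates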;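 also: TRPC4 counter screen for TRPC6 hits run under conditions tuned for TRPC6 not TRPC4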
TRPC6 block conf – confirmation of mouse TRPC6 inhibitors. inhibition, % at 10 µM. shares compounds with TRPC6 inh. 3,300 compounds, 43% hits. HEK293-TRPC6, membrane potential dye, ACh-evoked depolarization;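 active = fluorescence ratio falls more than 5 SD below the full-stimulation control mean, in both duplicate runs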;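 also: integrated fluorescence ratio of peak minus minimum over baseline after agonist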
TRPC6 act confirm – mouse TRPC6 activator confirmation. AID 488961. shares compounds with TRPC6 inh. 2,800 compounds, 11% hits. HEK293-TRPC6 membrane potential dye fluorescence, FDSS. activation, % at 10 µM;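 active = ratio signal rise beyond 5 SD above unstimulated control wells' mean, seen in both duplicate runs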;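 also: plate controls were buffer EC0 wells for no effect and acetylcholine ECmax response for full effect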
* marks the source's active call; other numbers are inactive results; i = inactive; / = no result shown.

SMILES	TRPC4 potent	TRPC4 act	TRPC4 block	TRPC6 activator	TRPC6 inh	HEK293 MPD ctr-2	HEK293 MPD ctr 2-2	TRPC4/MOR mod	TRPC4/MOR inh 2	TRPC6 block conf	TRPC6 act confirm	others
C#CCOCCOCCOCCNc1nc(N2CCN(C(=O)[C@H](CCCCN)n3cc([C@@H](N)CO)nn3)CC2)nc(N2CCN(C(=O)[C@H](Cc3cc4ccccc4[nH]3)n3cc([C@@H](N)CC(C)C)nn3)CC2)n1	i	i	i	i	i	/	/	/	/	/	/
CC(C)c1ccc(CCNC(=O)CSC(=S)N2CCCC2)cc1	i	i	i	i	i	/	/	/	/	/	/
Cc1nnsc1C(=O)N/N=C/c1ccccc1	i	i	i	i	i	/	/	/	/	/	/
CN(C)CCn1c(=O)n(Cc2ccccc2)c(=O)c2c3c(sc21)CCCCC3	i	i	i	i	i	/	/	/	/	/	/
CC(C)(C)c1cc(CCC(=O)NNC(=O)c2ccco2)cc(C(C)(C)C)c1O	i	i	i	i	i	/	/	/	/	/	/
CCN(CC)CC(=O)N1c2ccccc2Sc2ccc(Cl)cc21	i	i	i	i	-8.2*	/	/	/	/	i	/	TRPC4 sel inh 2=i;TRPC4 spec=6.0%*;HEK293 MPD ctr 2-1=i;HEK293 MPD ctr-1=7.4%*
CCN1CCN(c2nc3ccccc3nc2C(C#N)C(=O)OCc2ccccc2)CC1 (stereo unspecified)	i	i	i	i	-7.3*	/	/	/	/	i	i	TRPC4 sel inh 2=40%*;TRPC4 spec=-19%*;HEK293 MPD ctr 2-1=i;HEK293 MPD ctr-1=-200%*
CCCCCCn1c2c(c(=N)c3c1CCC3)CCC2	i	i	i	i	-8.5*	/	/	/	/	78%*	i	TRPC4 sel inh 2=69%*;TRPC4 spec=-25%*;HEK293 MPD ctr 2-1=-12%*;HEK293 MPD ctr-1=-452%*
O=[N+]([O-])c1ccc(N=Nc2c(Cl)cc(O)cc2Cl)cc1	i	i	i	i	-9.6*	/	/	/	/	114%*	i	TRPC4 sel inh 2=27%*;TRPC4 spec=5.7%*;HEK293 MPD ctr 2-1=-26%*;HEK293 MPD ctr-1=i
COc1cc2c(cc1OC)C(c1ccc(-c3ccc(Cl)c(Cl)c3)o1)=NCC2	i	i	i	i	i	/	/	/	/	/	/
Cc1ccc(Cl)cc1NC(=O)CC(O)(C(F)(F)F)C(F)(F)F	i	i	i	i	-8.1*	/	/	/	/	110%*	/	TRPC4 sel inh 2=58%*;TRPC4 spec=41%*;HEK293 MPD ctr 2-1=-77%*;HEK293 MPD ctr-1=28%*
COC(=O)c1c(NC(C)=O)sc2c1CCN(Cc1ccccc1)C2	i	i	i	i	-5.5*	-196%*	i	-34%*	37%*	i	i
CCOc1c(Cl)cc(CNC(C)(C)CC(C)(C)C)cc1OC	i	i	i	i	-5.1*	176%*	86%*	36%*	75%*	63%*	/
COc1ccc(C)cc1S(=O)(=O)N(C)CC(=O)NCc1ccccn1	i	i	i	i	i	/	/	/	/	/	/
Cc1cc(NC(=O)c2ccc3c(c2)C(=O)N(C)C3=O)no1	i	i	i	i	-6.1*	-99%*	i	-19%*	i	i	i
CCOC(=O)c1[nH]c2ccc(F)cc2c1NC(=O)CN1CCc2cc(OC)c(OC)cc2C1	i	i	i	i	i	/	/	/	/	/	/
CC1CCN(S(=O)(=O)c2ccc3c(ccn3CCC(=O)N3CCCCC3)c2)CC1	i	i	i	i	-6.2*	i	i	9.5%*	i	78%*	/
COc1ccccc1CNCC(=O)Nc1ccc(C(F)(F)F)cc1	i	i	i	i	-5.2*	i	i	i	42%*	i	i
CCN(CC1CCCO1)C(=O)c1cc(COc2ccccc2SC)on1 (stereo unspecified)	i	i	i	i	i	/	/	/	/	/	/
CN(C)CCCN1c2ccccc2Sc2ccc(C(F)(F)F)cc21	i	i	i	i	-7.2*	/	/	/	/	i	i	TRPC4 sel inh 2=70%*;TRPC4 spec=1.5%*;HEK293 MPD ctr 2-1=i;HEK293 MPD ctr-1=i
COc1ccc(OC)c2sc(N(CCN(C)C)C(=O)c3ccc4ccccc4c3)nc12	12*	i	i	i	-7.6*	/	/	/	/	79%*	i	TRPC4 sel inh 2=i;TRPC4 spec=i;HEK293 MPD ctr 2-1=i;HEK293 MPD ctr-1=i
Cc1[nH]c(C)c(S(=O)(=O)NCc2ccc(Cl)cc2)c1C(=O)N1CCCC1	i	i	i	i	i	/	/	/	/	/	/
CCc1ccc2oc(-c3ccc(OC)cc3)cc(=Nc3c(C)n(C)n(-c4ccccc4)c3=O)c2c1	i	i	i	i	-7.8*	/	/	/	/	i	i	TRPC4 sel inh 2=i;TRPC4 spec=-13%*;HEK293 MPD ctr 2-1=i;HEK293 MPD ctr-1=-246%*
COc1cc(OC)c(C(=O)Nc2ccncc2)cc1OC	i	i	i	i	-5.1*	i	72%*	-8.5%*	36%*	46%*	i
Cc1nc2ccccc2n1CC(O)COc1ccc(Br)cc1 (stereo unspecified)	i	i	i	i	i	/	/	/	/	/	/
N=c1c2c3c(sc2ncn1Nc1ccccc1)CCC3	i	i	i	i	-5.3*	i	i	-8.5%*	52%*	51%*	i
CC12CC3(C)CC(C)(C1)CC(C(=O)NCc1cccnc1)(C2)C3	i	i	i	i	i	/	/	/	/	/	/
CCOC(=O)c1sc2ncnc(N3CCN(C)CC3)c2c1C	i	i	i	i	-5.5*	-118%*	i	-20%*	34%*	i	i
